In one test the target is Aβ fibrils (Homo sapiens, UniProt P05067). Kind of test: Thioflavin-T competition binding assay, Aβ fibrils. The method, boiled down:
(§1)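 Fibrils were prepared per earlier work and held fixed at 1 μM. Thioflavin-T was 50 nM with Aβ fibrils and 4 μM with tau fibrils. Test compound at varying concentrations was diluted in 30 mM Tris-HCl pH 7.4 with 0.1% BSA. Incubation was 1.5 h at room temperature, and fluorescence was read at ex 440/30, em 485/20. EC50 came from a one-site competitive fit, Ki = EC50/(1+[ligand]/Kd), as mean ± SD of two assays.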
Aβ fibrils, sequence (P05067 672-713): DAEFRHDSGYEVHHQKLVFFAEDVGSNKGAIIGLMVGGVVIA
`COc1ccc(/C=C/C(=O)c2nc3ccccc3s2)cc1` [Compound 4, (E)-1-(Benzo[d]thiazol-2-yl)-3-(4-methoxyphenyl)prop-2-en-1-one] returned a Ki of 353 ± 29.7 nM. As for `CN(C)c1ccc(/C=C/C(=O)c2nc3ccccc3s2)cc1` [Compound 5, (E)-1-(Benzo[d]thiazol-2-yl)-3-(4-(dimethylamino)phenyl)prop-2-en-1-one], the affinity corresponds to a Ki of 91 ± 12.7 nM. On the same count and under the same terms, for `O=C(/C=C/c1ccc([N+](=O)[O-])cc1)c1nc2ccccc2s1` [Compound 6, (E)-1-(Benzo[d]thiazol-2-yl)-3-(4-nitrophenyl)prop-2-en-1-one] the value was 89 ± 26.9 nM; for `COc1ccc(/C=C/C(=O)c2nccs2)cc1` [Compound 7, (E)-3-(4-Methoxyphenyl)-1-(thiazol-2-yl)prop-2-en-1-one], above 500 nM. Same read-out and setting: for `CN(C)c1ccc(/C=C/C(=O)c2nccs2)cc1` [Compound 8, (E)-3-(4-(Dimethylamino)phenyl)-1-(thiazol-2-yl)prop-2-en-1-one] the value was 505 ± 49.5 nM; for `O=C(/C=C/c1ccc([N+](=O)[O-])cc1)c1nccs1` [Compound 9, (E)-3-(4-Nitrophenyl)-1-(thiazol-2-yl)prop-2-en-1-one], 404 ± 80.6 nM; for `COc1ccc(-c2cc(-c3nccs3)on2)cc1` [Compound 10, 3-(4-Methoxyphenyl)-5-(thiazol-2-yl)isoxazole], above 1000 nM. On the same count and under the same terms, for `COc1ccc(-c2cc(-c3nccs3)n[nH]2)cc1` [Compound 12, 2-(5-(4-Methoxyphenyl)-1H-pyrazol-3-yl)thiazole] the value was above 1000 nM; for `COc1ccc(/C=C/c2cc(-c3nccs3)[nH]n2)cc1` [Compound 13, (E)-2-(3-(4-Methoxystyryl)-1H-pyrazol-5-yl)thiazole], 327 ± 76.4 nM.

The target in the next test is tau fibrils (Homo sapiens, UniProt P10636). The test can be described thus: Thioflavin-T competition binding assay, tau fibrils. The essentials: as §1
tau fibrils, sequence (P10636 560-692 limits assumed): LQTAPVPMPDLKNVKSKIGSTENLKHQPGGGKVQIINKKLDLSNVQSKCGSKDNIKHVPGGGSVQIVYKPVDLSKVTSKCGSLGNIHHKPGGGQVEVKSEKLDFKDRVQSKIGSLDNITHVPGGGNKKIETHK
Take `COc1ccc(/C=C/C(=O)c2nc3ccccc3s2)cc1` [Compound 4, (E)-1-(Benzo[d]thiazol-2-yl)-3-(4-methoxyphenyl)prop-2-en-1-one]: the inhibition constant Ki came out at 716 ± 58.7 nM. The compound `COc1ccc(/C=C/C(=O)c2nccs2)cc1` [Compound 7, (E)-3-(4-Methoxyphenyl)-1-(thiazol-2-yl)prop-2-en-1-one] displayed a Ki above 1000 nM. Turning to `CN(C)c1ccc(/C=C/C(=O)c2nccs2)cc1` [Compound 8, (E)-3-(4-(Dimethylamino)phenyl)-1-(thiazol-2-yl)prop-2-en-1-one], the affinity corresponds to a Ki of 401 ± 118 nM. `COc1ccc(-c2cc(-c3nccs3)on2)cc1` [Compound 10, 3-(4-Methoxyphenyl)-5-(thiazol-2-yl)isoxazole] returned an inhibitory constant (Ki) above 1000 nM.

Regarding `COc1ccc(-c2cc(-c3nccs3)n[nH]2)cc1` [Compound 12, 2-(5-(4-Methoxyphenyl)-1H-pyrazol-3-yl)thiazole], the inhibition constant Ki was above 1000 nM. Still for that read-out and setting: for `COc1ccc(/C=C/c2cc(-c3nccs3)[nH]n2)cc1` [Compound 13, (E)-2-(3-(4-Methoxystyryl)-1H-pyrazol-5-yl)thiazole] the value was above 1000 nM.

A word on the Ki: it is the dissociation constant of the complex between target and ligand, obtained from inhibition or displacement. A lower Ki goes with a stronger hold on the target.

The record behind these values is publication PMC6130786 (ACS Omega, 2018).
